The source made the active and inactive calls.
What was measured:
Escherichia coli [1] = test: Potentiation of vancomycin-induced antibiotic activity against Escherichia coli ATCC 25922 assessed as MIC fold reduction at 8 ug/ml after 18 hrs by microbroth dilution method; format: functional; conditions: dose 8 µg/ml
Acinetobacter baumannii [2] = test: Potentiation of tobramycin-induced antibiotic activity against Acinetobacter baumannii ATCC 17978 assessed as MIC fold reduction at 8 ug/ml after 18 hrs by microbroth dilution method; format: functional; conditions: dose 8 µg/ml
Escherichia coli [3] = test: Potentiation of tobramycin-induced antibiotic activity against Escherichia coli ATCC 25922 assessed as MIC fold reduction at 8 ug/ml after 18 hrs by microbroth dilution method; format: functional; conditions: dose 8 µg/ml
Pseudomonas aeruginosa [4] = test: Potentiation of colistin-induced antibiotic activity against Pseudomonas aeruginosa PAO1 assessed as MIC fold reduction at 8 ug/ml after 18 hrs by microbroth dilution method; format: functional; conditions: dose 8 µg/ml
Summary of the method: (§1)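 Adjuvant held at a fixed 8 μg/mL while the antibiotic was 2-fold serially diluted in Mueller-Hinton broth (MHB), per CLSI microbroth dilution. Overnight cultures were adjusted in saline to 0.5 McFarland, then diluted 1:50 in MHB to about 5 × 10^5 CFU/mL final, and incubated 18 h at 37 °C. MIC was the lowest concentration with no visible turbidity, confirmed at 590 nm. Fold potentiation = MIC alone / MIC with adjuvant.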

Escherichia coli [5] = test: Potentiation of rifampicin-induced antibiotic activity against Escherichia coli ATCC 25922 assessed as MIC fold reduction at 8 ug/ml after 18 hrs by microbroth dilution method; format: functional; conditions: dose 8 µg/ml
Escherichia coli [6] = test: Potentiation of chloamphenicol-induced antibiotic activity against Escherichia coli ATCC 25922 assessed as MIC fold reduction at 8 ug/ml after 18 hrs by microbroth dilution method; format: functional; conditions: dose 8 µg/ml; summary of the method: as §1
Acinetobacter baumannii [7] = test: Potentiation of erythromycin-induced antibiotic activity against Acinetobacter baumannii ATCC 17978 assessed as MIC fold reduction at 8 ug/ml after 18 hrs by microbroth dilution method; format: functional; conditions: dose 8 µg/ml; summary of the method: as §1
Escherichia coli [8] = test: Potentiation of cindamycin-induced antibiotic activity against Escherichia coli ATCC 25922 assessed as MIC fold reduction at 8 ug/ml after 18 hrs by microbroth dilution method; format: functional; conditions: dose 8 µg/ml; summary of the method: as §1
Pseudomonas aeruginosa [9] = test: Potentiation of pleuromutilin-induced antibiotic activity against Pseudomonas aeruginosa PAO1 assessed as MIC fold reduction at 8 ug/ml after 18 hrs by microbroth dilution method; format: functional; conditions: dose 8 µg/ml
Escherichia coli [10] = test: Potentiation of trimethoprim-induced antibiotic activity against Escherichia coli ATCC 25922 assessed as MIC fold reduction at 8 ug/ml after 18 hrs by microbroth dilution method; format: functional; conditions: dose 8 µg/ml
Escherichia coli [11] = test: Potentiation of sulfamethoxazole-induced antibiotic activity against Escherichia coli ATCC 25922 assessed as MIC fold reduction at 8 ug/ml after 18 hrs by microbroth dilution method; format: functional; conditions: dose 8 µg/ml
Pseudomonas aeruginosa [12] = test: Potentiation of cotrimoxazole-induced antibiotic activity against Pseudomonas aeruginosa PAO1 assessed as MIC fold reduction at 8 ug/ml after 18 hrs by microbroth dilution method; format: functional; conditions: dose 8 µg/ml; summary of the method: as §1
Pseudomonas aeruginosa [13] = test: Potentiation of cefotaxime-induced antibiotic activity against […] Pseudomonas aeruginosa PAO1 assessed as MIC fold reduction at 8 ug/ml after 18 hrs by microbroth dilution method; format: functional, organism-based; conditions: dose 8.0 µg/ml; summary of the method: as §1
Pseudomonas aeruginosa [14] = test: Potentiation of ceftolozane-induced antibiotic activity against MDR clinical isolate Pseudomonas aeruginosa PA260 assessed as MIC fold reduction at 8 ug/ml after 18 hrs by microbroth dilution method; format: functional, organism-based; conditions: dose 8.0 µg/ml; summary of the method: as §1
Pseudomonas aeruginosa [15] = test: Antibacterial activity against colistin-resistant clinical isolate Pseudomonas aeruginosa PA101243 assessed as reduction in bacterial growth after 18 hrs by microbroth dilution method; format: functional
Summary of the method: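 Broth microdilution per CLSI in Mueller-Hinton broth (MHB). Overnight cultures were adjusted to 0.5 McFarland in saline, diluted 1:50 in MHB, and added at about 5 × 10^5 CFU/mL final to equal volumes of 2-fold serial dilutions of agent. Incubation was 18 h at 37 °C. MIC was the lowest concentration with no visible turbidity, confirmed by absorbance at 590 nm.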

Pseudomonas aeruginosa [16] = test: Antibacterial activity against MDR clinical isolate Pseudomonas aeruginosa PA101885 assessed as reduction in bacterial growth after 18 hrs in presence of cefiderocol by microbroth dilution method; format: functional
Summary of the method: (§2)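 Checkerboard in MHB (iron-replete, not iron-depleted CAMHB). Cefiderocol was 2-fold serially diluted along one axis and the adjuvant along the other. Inoculum was 0.5 McFarland diluted 1:50, about 5 × 10^5 CFU/mL final. Incubation was 18 h at 37 °C, with turbidity read visually and confirmed at 590 nm. FIC was the MIC in combination over the MIC alone for each agent, and the FIC index was their sum. Cut-offs were ≤0.5 synergy, >0.5–4 additive, >4 antagonism.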

Pseudomonas aeruginosa [17] = test: Antibacterial activity against MDR clinical isolate Pseudomonas aeruginosa PA260 assessed as potentiation of cefiderocol antibacterial activity by measuring FIC index after 18 hrs by microbroth dilution method; format: functional
Summary of the method: (§3)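 Checkerboard in MHB. Cefiderocol was 2-fold serially diluted along one axis and the adjuvant along the other. Inoculum was prepared from 0.5 McFarland saline suspensions diluted 1:50 in MHB, giving about 5 × 10^5 CFU/mL final. Plates ran 18 h at 37 °C, with turbidity confirmed at 590 nm. FIC = combination MIC ÷ MIC alone for each agent, and FIC index = sum of both. Interpretation: ≤0.5 synergy, >0.5–4 additive, >4 antagonism.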

Pseudomonas aeruginosa [18] = test: Antibacterial activity against MDR clinical isolate Pseudomonas aeruginosa PA101885 assessed as potentiation of cefiderocol antibacterial activity by measuring FIC index after 18 hrs by microbroth dilution method; format: functional; summary of the method: as §3
Pseudomonas aeruginosa [19] = test: Antibacterial activity against colistin-resistant clinical isolate Pseudomonas aeruginosa PA91433 assessed as potentiation of cefiderocol antibacterial activity by measuring FIC index after 18 hrs by microbroth dilution method; format: functional; summary of the method: as §2
Escherichia coli [20] = test: Antibacterial activity against Escherichia coli 107115 assessed as reduction in bacterial growth after 18 hrs by microbroth dilution method; format: functional
Summary of the method: (§4)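 CLSI microbroth dilution in MHB. Overnight cultures were adjusted to 0.5 McFarland in saline, diluted 1:50, and inoculated at about 5 × 10^5 CFU/mL. Agents were 2-fold serially diluted and incubated 18 h at 37 °C. MIC is the lowest concentration without visible turbidity, confirmed by absorbance at 590 nm. Medium with and without cells served as controls.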

Escherichia coli [21] = test: Antibacterial activity against Escherichia coli 94474 assessed as reduction in bacterial growth after 18 hrs by microbroth dilution method; format: functional; summary of the method: as §4
Klebsiella pneumoniae [22] = test: Antibacterial activity against Klebsiella pneumoniae KP113250 assessed as potentiation of cefiderocol antibacterial activity by measuring FIC after 18 hrs by microbroth dilution method; format: functional
Summary of the method: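 Checkerboard in Mueller-Hinton broth: cefiderocol 2-fold diluted on one axis, adjuvant 2-fold on the other. Overnight cultures were adjusted to 0.5 McFarland in saline, diluted 1:50 in MHB, and inoculated at about 5 × 10^5 CFU/mL. Incubation was 18 h at 37 °C. Turbidity was read visually and confirmed at 590 nm. FIC index = FIC of antibiotic + FIC of adjuvant; ≤0.5 synergy, >4 antagonism.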

Klebsiella pneumoniae [23] = test: Antibacterial activity against Klebsiella pneumoniae KP116381 assessed as potentiation of cefiderocol antibacterial activity by measuring FIC after 18 hrs by microbroth dilution method; format: functional; summary of the method: as §3
Pseudomonas aeruginosa [24] = test: Potentiation of moxifloxacin-induced antibiotic activity against Pseudomonas aeruginosa PA260 assessed as MIC fold reduction in ID-CAMHB condition at 8 ug/ml after 18 hrs by microbroth dilution method; format: functional, organism-based; conditions: dose 8.0 µg/ml

## NC[C@H]1O[C@H](O[C@H]2[C@H](OCCCCc3cn(-c4ccc(NC(=O)c5cc(Cl)ccc5O)cc4)nn3)[C@@H](O[C@H]3O[C@H](CO)[C@@H](O)[C@H](N)[C@H]3O)[C@H](N)C[C@@H]2N)[C@H](N)C[C@@H]1O
Escherichia coli [1]
  fold change (FC): 4
Acinetobacter baumannii [2]
  fold change (FC): 4
Escherichia coli [3]
  fold change (FC): 4
Pseudomonas aeruginosa [4]
  fold change (FC): 4
Escherichia coli [5]
  fold change (FC): 4
Escherichia coli [6]
  fold change (FC): 4
Acinetobacter baumannii [7]
  fold change (FC): 4
Escherichia coli [8]
  fold change (FC): 4
Pseudomonas aeruginosa [9]
  fold change (FC): 4
Escherichia coli [10]
  fold change (FC): 4
Escherichia coli [11]
  fold change (FC): 4
Pseudomonas aeruginosa [12]
  fold change (FC): 4
Pseudomonas aeruginosa [13]
  Activity: Active
Pseudomonas aeruginosa [14]
  Activity: Active
Pseudomonas aeruginosa [15]
  MIC: > 128 µg/mL
Pseudomonas aeruginosa [16]
  MIC: 2 µg/mL
Pseudomonas aeruginosa [17]
  FIC: 0.063
Pseudomonas aeruginosa [18]
  FIC: 0.017
Pseudomonas aeruginosa [19]
  FIC: 0.016
Escherichia coli [20]
  MIC: > 128 µg/mL
Escherichia coli [21]
  MIC: > 128 µg/mL
Klebsiella pneumoniae [22]
  FIC: 0.25
Klebsiella pneumoniae [23]
  FIC: 0.5
Pseudomonas aeruginosa [24]
  Activity: Active

From ChEMBL document CHEMBL5136969, “A niclosamide-tobramycin hybrid adjuvant potentiates cefiderocol against P. aeruginosa” (2021)
